Measured values published in ChEMBL document CHEMBL1926577, “Novel 1,3,4-heterodiazole analogues: synthesis and in-vitro antitumor activity” (2012).

Tests used:
Format in all cases: functional
SK-MEL-28 = assay: Growth inhibition of human SK-MEL-28 cells at 10 uM after 48 hrs by coulter counter method; details: SK-MEL-28, 48 h, read-out: GI
Method in brief: (§1)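 NCI 60-cell-line panel, single dose. Compound dissolved first in DMSO, then diluted in phosphate-buffered saline so that every final dilution held under 1% DMSO. Duplicate wells received cells at 6 × 10⁴ cells/ml. Controls held PBS/DMSO at the same dilution. Plates were incubated 48 h at 37 °C under 5% CO₂. Cells were then diluted 10-fold in saline and counted on a Coulter counter, with counts corrected for the dilution. Results are given as percent growth inhibition.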

HL-60(TB) = assay: Growth inhibition of human HL-60(TB) cells at 10 uM after 48 hrs by coulter counter method; details: HL-60, 48 h, read-out: GI
Method in brief: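 Single-dose screen on the NCI 60-line panel (leukemia subpanel). Compound is dissolved in DMSO and diluted in PBS, with final DMSO below 1%. Duplicate wells hold 6 × 10⁴ cells/ml at 37 °C, 5% CO₂, for 48 h. Cells are counted by Coulter counter after 10-fold saline dilution. Read-out is percent growth versus PBS/DMSO controls, expressed as % growth inhibition.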

CCRF-CEM = assay: Growth inhibition of human CCRF-CEM cells at 10 uM after 48 hrs by coulter counter method; details: read-out: GI; method in brief: as §1
SNB-19 = assay: Growth inhibition of human SNB19 cells at 10 uM after 48 hrs by coulter counter method; details: SNB-19, 48 h, read-out: GI; method in brief: as §1
NCI-H23 = assay: Growth inhibition of human NCI-H23 cells at 10 uM after 48 hrs by coulter counter method; details: NCI-H23, 48 h, read-out: GI; method in brief: as §1
SF-295 = assay: Growth inhibition of human SF295 cells at 10 uM after 48 hrs by coulter counter method; details: SF-295, 48 h, read-out: GI; method in brief: as §1
A498 = assay: Growth inhibition of human A498 cells at 10 uM after 48 hrs by coulter counter method; details: A498, 48 h, read-out: GI; method in brief: as §1
U-251 = assay: Growth inhibition of human U251 cells at 10 uM after 48 hrs by coulter counter method; details: U-251, 48 h, read-out: GI; method in brief: as §1
SN12C = assay: Growth inhibition of human SN12C cells at 10 uM after 48 hrs by coulter counter method; details: read-out: GI; method in brief: as §1
Malme-3M = assay: Growth inhibition of human MALME-3M cells at 10 uM after 48 hrs by coulter counter method; details: read-out: GI; method in brief: as §1
NCI-H322M = assay: Growth inhibition of human NCI-H322M cells at 10 uM after 48 hrs by coulter counter method; details: read-out: GI; method in brief: as §1
PC-3 = assay: Growth inhibition of human PC3 cells at 10 uM after 48 hrs by coulter counter method; details: PC-3, 48 h, read-out: GI; method in brief: as §1
ACHN = assay: Growth inhibition of human ACHN cells at 10 uM after 48 hrs by coulter counter method; details: read-out: GI; method in brief: as §1
NCI-H522 = assay: Growth inhibition of human NCI-H522 cells at 10 uM after 48 hrs by coulter counter method; details: NCI-H522, 48 h, read-out: GI; method in brief: as §1
SF-268 = assay: Growth inhibition of human SF268 cells at 10 uM after 48 hrs by coulter counter method; details: SF-268, 48 h, read-out: GI; method in brief: as §1
SK-MEL-2 = assay: Growth inhibition of human SK-MEL-2 cells at 10 uM after 48 hrs by coulter counter method; details: SK-MEL-2, 48 h, read-out: GI; method in brief: as §1
UACC-257 = assay: Growth inhibition of human UACC257 cells at 10 uM after 48 hrs by coulter counter method; details: UACC-257, 48 h, read-out: GI; method in brief: as §1
K562 = assay: Growth inhibition of human K562 cells at 10 uM after 48 hrs by coulter counter method; details: K562, 48 h, read-out: GI; method in brief: as §1
TK-10 = assay: Growth inhibition of human TK10 cells at 10 uM after 48 hrs by coulter counter method; details: TK-10, 48 h, read-out: GI; method in brief: as §1
M14 = assay: Growth inhibition of human M14 cells at 10 uM after 48 hrs by coulter counter method; details: M14, 48 h, read-out: GI; method in brief: as §1
786-0 = assay: Growth inhibition of human 786-0 cells at 10 uM after 48 hrs by coulter counter method; details: 786-0, 48 h, read-out: GI; method in brief: as §1
NCI-H226 = assay: Growth inhibition of human NCI-H226 cells at 10 uM after 48 hrs by coulter counter method; details: NCI-H226, 48 h, read-out: GI; method in brief: as §1
UO-31 = assay: Growth inhibition of human UO31 cells at 10 uM after 48 hrs by coulter counter method; details: UO-31, 48 h, read-out: GI; method in brief: as §1
UACC-62 = assay: Growth inhibition of human UACC62 cells at 10 uM after 48 hrs by coulter counter method; details: UACC-62, 48 h, read-out: GI; method in brief: as §1
NCI/ADR-RES = assay: Growth inhibition of human NCI/ADR-RES cells at 10 uM after 48 hrs by coulter counter method; details: read-out: GI; method in brief: as §1
OVCAR-8 = assay: Growth inhibition of human OVCAR8 cells at 10 uM after 48 hrs by coulter counter method; details: OVCAR-8, 48 h, read-out: GI; method in brief: as §1
MOLT-4 = assay: Growth inhibition of human MOLT4 cells at 10 uM after 48 hrs by coulter counter method; details: MOLT-4, 48 h, read-out: GI; method in brief: as §1
T47D = assay: Growth inhibition of human T47D cells at 10 uM after 48 hrs by coulter counter method; details: read-out: GI; method in brief: as §1
SR = assay: Growth inhibition of human SR cells at 10 uM after 48 hrs by coulter counter method; details: read-out: GI; method in brief: as §1
HT-29 = assay: Growth inhibition of human HT-29 cells at 10 uM after 48 hrs by coulter counter method; details: HT-29, 48 h, read-out: GI; method in brief: as §1
KM12 = assay: Growth inhibition of human KM12 cells at 10 uM after 48 hrs by coulter counter method; details: KM12, 48 h, read-out: GI; method in brief: as §1
EKVX = assay: Growth inhibition of human EKVX cells at 10 uM after 48 hrs by coulter counter method; details: read-out: GI; method in brief: as §1
CAKI-1 = assay: Growth inhibition of human Caki1 cells at 10 uM after 48 hrs by coulter counter method; details: CAKI-1, 48 h, read-out: GI; method in brief: as §1
MDA-MB-468 = assay: Growth inhibition of human MDA-MB-468 cells at 10 uM after 48 hrs by coulter counter method; details: MDA-MB-468, 48 h, read-out: GI; method in brief: as §1
HCT-15 = assay: Growth inhibition of human HCT15 cells at 10 uM after 48 hrs by coulter counter method; details: HCT-15, 48 h, read-out: GI; method in brief: as §1
SK-MEL-5 = assay: Growth inhibition of human SK-MEL-5 cells at 10 uM after 48 hrs by coulter counter method; details: SK-MEL-5, 48 h, read-out: GI; method in brief: as §1
A549 = assay: Growth inhibition of human A549 cells at 10 uM after 48 hrs by coulter counter method; details: A549, 48 h, read-out: GI; method in brief: as §1
SNB-75 = assay: Growth inhibition of human SNB75 cells at 10 uM after 48 hrs by coulter counter method; details: SNB-75, 48 h, read-out: GI; method in brief: as §1
BT-549 = assay: Growth inhibition of human BT549 cells at 10 uM after 48 hrs by coulter counter method; details: BT-549, 48 h, read-out: GI; method in brief: as §1
RPMI-8226 = assay: Growth inhibition of human RPMI8226 cells at 10 uM after 48 hrs by coulter counter method; details: RPMI-8226, 48 h, read-out: GI; method in brief: as §1
MDA-MB-435 = assay: Growth inhibition of human MDA-MB-435 cells at 10 uM after 48 hrs by coulter counter method; details: MDA-MB-435, 48 h, read-out: GI; method in brief: as §1
MCF7 = assay: Growth inhibition of human MCF7 cells at 10 uM after 48 hrs by coulter counter method; details: MCF7, 48 h, read-out: GI; method in brief: as §1
IGROV-1 = assay: Growth inhibition of human IGROV1 cells at 10 uM after 48 hrs by coulter counter method; details: IGROV-1, 48 h, read-out: GI; method in brief: as §1
HCT-116 = assay: Growth inhibition of human HCT116 cells at 10 uM after 48 hrs by coulter counter method; details: HCT-116, 48 h, read-out: GI; method in brief: as §1
LOX IMVI = assay: Growth inhibition of human LOXIMVI cells at 10 uM after 48 hrs by coulter counter method; details: read-out: GI; method in brief: as §1

SMILES: O=C1N=C2SC(c3ccc(Cl)cc3)=NN2C1=O
- inhibition of growth at 10 µM (SK-MEL-28): < 10%
- inhibition of growth at 10 µM (HL-60(TB)): 15.2%
- inhibition of growth at 10 µM (CCRF-CEM): < 10%
- inhibition of growth at 10 µM (SNB-19): < 10%
- inhibition of growth at 10 µM (NCI-H23): < 10%
- inhibition of growth at 10 µM (SF-295): < 10%
- inhibition of growth at 10 µM (A498): < 10%
- inhibition of growth at 10 µM (U-251): < 10%
- inhibition of growth at 10 µM (SN12C): < 10%
- inhibition of growth at 10 µM (Malme-3M): < 10%
- inhibition of growth at 10 µM (NCI-H322M): < 10%
- inhibition of growth at 10 µM (PC-3): < 10%
- inhibition of growth at 10 µM (ACHN): < 10%
- inhibition of growth at 10 µM (NCI-H522): 19.7%
- inhibition of growth at 10 µM (SF-268): < 10%
- inhibition of growth at 10 µM (SK-MEL-2): < 10%
- inhibition of growth at 10 µM (UACC-257): < 10%
- inhibition of growth at 10 µM (K562): 12.7%
- inhibition of growth at 10 µM (TK-10): < 10%
- inhibition of growth at 10 µM (M14): < 10%
- inhibition of growth at 10 µM (786-0): < 10%
- inhibition of growth at 10 µM (NCI-H226): < 10%
- inhibition of growth at 10 µM (UO-31): < 10%
- inhibition of growth at 10 µM (UACC-62): < 10%
- inhibition of growth at 10 µM (NCI/ADR-RES): < 10%
- inhibition of growth at 10 µM (OVCAR-8): < 10%
- inhibition of growth at 10 µM (MOLT-4): 10.6%
- inhibition of growth at 10 µM (T47D): < 10%
- inhibition of growth at 10 µM (SR): 11.1%
- inhibition of growth at 10 µM (HT-29): < 10%
- inhibition of growth at 10 µM (KM12): < 10%
- inhibition of growth at 10 µM (EKVX): < 10%
- inhibition of growth at 10 µM (CAKI-1): < 10%
- inhibition of growth at 10 µM (MDA-MB-468): < 10%
- inhibition of growth at 10 µM (HCT-15): < 10%
- inhibition of growth at 10 µM (SK-MEL-5): < 10%
- inhibition of growth at 10 µM (A549): < 10%
- inhibition of growth at 10 µM (SNB-75): < 10%
- inhibition of growth at 10 µM (BT-549): 12.2%
- inhibition of growth at 10 µM (RPMI-8226): < 10%
- inhibition of growth at 10 µM (MDA-MB-435): < 10%
- inhibition of growth at 10 µM (MCF7): 12.1%
- inhibition of growth at 10 µM (IGROV-1): < 10%
- inhibition of growth at 10 µM (HCT-116): < 10%
- inhibition of growth at 10 µM (LOX IMVI): < 10%
